Most compounds without a hit are left out; they make up all but 1.4% or so of the library.
IDE cell inh: inhibits human insulin-degrading enzyme in HEK cells. P14735. inhibition, % at 5.59 µM. actives 0.41% (n = 320,000). AID 434962. FAbetaB cleavage, fluorescence polarization;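 active means percent inhibition above the average of all tested compounds plus 3 SD, set per screening campaign, cut at about 16% in these data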;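 further: IDE supplied by intact live HEK cells; FP after avidin binding of uncleaved biotin substrate so inhibition keeps polarization high; 0% = DMSO wells and 100% = 60 µM reference IDE inhibitor Ii1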
Yeast superoxide: yeast age-related superoxide inhibition as caloric restriction mimetic. superoxide response (% of plate mean), % at 10 µM. AID 2690. S. cerevisiae aged cells, superoxide DHE fluorescence; stronger effect = lower value. actives 0.18% (n = 330,000);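 active means superoxide response under a set limit, about three screen SD below normal, cut at about 65% in these data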;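 further: yeast aged for seven days with compound at 30 °C before DHE staining; 100% = average MFI of all compound-treated wells on the plate with controls excluded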
Efflux pump mplx: blocks antifungal efflux pumps in multiplex yeast assay. actives 0.44% (n = 330,000). S. cerevisiae Candida pump triplex, Nile Red efflux. inhibition, % at 10 µM;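 active means plate passing quality check with inhibition over a set limit, or well fluorescence over plate mean plus 4 SD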;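 further: Nile Red retained in pooled yeast measured as flow cytometry median fluorescence; 0% = buffer negative control and 100% = Enniatin B positive control; higher means more Nile Red kept so more efflux inhibition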
TbMetRS inhib: blocks T. brucei methionyl-tRNA synthetase activity; purified T. brucei MetRS, ATP depletion, Kinase-Glo luminescence; AID 624268; inhibition, % at 11.9 µM; actives 0.4% (n = 360,000);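 active means inhibition above a per-plate cutoff of the control wells' mean inhibition plus 3 SD, cut at about 5.5% in these data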;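 further: 0% = DMSO wells median and 100% = median of wells with control inhibitor compound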
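Dosing: 11.9 µM single point; system: parasite MetRS enzyme; technique: luminescence of leftover ATP; times: 15 min enzyme-compound preincubation, 2 h reaction, 10 min detection, 25 °C; replicates: each compound tested once; read-out basis: percent inhibition relative to median high and low control wells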
HDAC3 inh: human HDAC3 inhibition; O15379; recombinant HDAC3, fluorogenic peptide/trypsin coupled, fluorescence; inhibition, % at 8.3 µM; actives 0.15% (n = 320,000); AID 2718; in the data active means inhibition above about 26%, passing the limit was not always enough
Target sequence (O15379 whole entry, looked up): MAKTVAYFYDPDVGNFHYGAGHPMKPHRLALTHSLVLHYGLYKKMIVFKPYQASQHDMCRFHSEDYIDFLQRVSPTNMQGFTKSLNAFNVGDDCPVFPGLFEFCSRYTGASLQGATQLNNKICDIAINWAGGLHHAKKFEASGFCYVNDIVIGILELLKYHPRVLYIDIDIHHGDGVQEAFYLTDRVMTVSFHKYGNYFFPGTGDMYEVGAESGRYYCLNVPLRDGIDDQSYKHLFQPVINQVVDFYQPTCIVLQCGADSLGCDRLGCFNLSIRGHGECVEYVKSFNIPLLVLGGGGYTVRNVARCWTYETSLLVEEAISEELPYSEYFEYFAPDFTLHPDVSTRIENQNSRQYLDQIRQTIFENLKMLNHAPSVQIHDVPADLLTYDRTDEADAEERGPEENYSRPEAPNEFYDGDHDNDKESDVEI
IDE cell activ: boosts human insulin-degrading enzyme activity in HEK cells | FAbeta-B cleavage, fluorescence polarization; 0% vehicle, 100% cell-free pure enzyme wells | activation, % at 5.96 µM | actives 0.073% (n = 340,000);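 active means activation above the mean of all tested compounds plus 3 SD, set per screening campaign, cut at about 17% in these data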
TbMetRS confirm: Trypanosoma brucei MetRS inhibition confirmed | inhibition, % at 11.9 µM | shares compounds with TbMetRS inhib | T. brucei MetRS enzyme, luminescence (ATP depletion) | actives 93% (n = 1,400); in the data active means inhibition above about 7%
Jurkat cytotox: Jurkat T cell cytotoxicity for MetRS hits; Jurkat cells viability, ATP luminescence; inhibition, % at 8.3 µM; AID 624413; actives 12% (n = 1,400); shares compounds with TbMetRS inhib; in the data active means inhibition above about 15%;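 further: 0% = vehicle and 100% = reference inhibitor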
TbMetRS FP orth: T. brucei MetRS inhibition, orthogonal assay | inhibition, % at 11.9 µM | actives 44% (n = 1,400) | AID 651607 | shares compounds with TbMetRS inhib | purified T. brucei MetRS, fluorescence polarization; in the data active means inhibition above about 17%;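 further: 0% = vehicle wells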
* marks the source's active call; other numbers are inactive results; ? = inconclusive; · = not tested or not shown.

SMILES | IDE cell inh | Yeast superoxide | Efflux pump mplx | TbMetRS inhib | HDAC3 inh | IDE cell activ | TbMetRS confirm | Jurkat cytotox | TbMetRS FP orth
Nc1ccn(C(C=O)CC(C=O)CO)c(=O)n1 (stereo unspecified) | · | · | · | -0.4 | · | · | · | · | ·
COc1ccccc1NS(=O)(=O)c1cc(NC(=O)Nc2ccccc2)ccc1N1CCCCC1 | 5.4 | 113.6 | 0.1 | 6.2* | -6.8 | 1.5 | 10.8* | -0.6 | 17.1*
CCOc1ccc(OCCC(=O)OC(C)C(=O)Nc2ccc(C(C)=O)cc2)cc1 (stereo unspecified) | 3.8 | 109.7 | -0.4 | 0.1 | 5.4 | -0.6 | · | · | ·
CCn1cc(/C=N\NC(=O)c2ccc(Cl)cc2)cn1 | 0.1 | 94.8 | 0.0 | 0.2 | 11.6 | 0.1 | · | · | ·
Cc1ccc(NC(=O)CSc2cn[nH]n2)cc1 | 1.9 | 90.2 | -0.1 | -0.7 | -1.7 | 3.3 | · | · | ·
C[C@H]1C=C(C(=O)NCc2nc3ccccc3[nH]2)O[C@@H](OCCCCO)C1 | 10.3 | 110.4 | -0.1 | 14.0* | 5.6 | -5.3 | 54.1* | 0.2 | 27.1*
COc1cc(/C=N/N2CCN(c3ccccc3)CC2)cc(OC)c1OC(C)=O | 5.0 | 92.9 | 0.0 | -0.5 | 4.3 | 0.9 | · | · | ·
COc1ccc(C(=O)N2[C@@H](C(C)C)COc3cc(Br)ccc3S2(=O)=O)cc1 | · | · | · | -1.0 | · | 1.9 | · | · | ·
CCN(C(=O)CSc1nc2ccc(Cl)cc2[nH]1)C1CCS(=O)(=O)C1 (stereo unspecified) | 2.8 | 105.4 | 0.2 | 5.7* | 3.6 | 1.0 | 22.7* | -4.7 | 6.3
COc1cc(C(=O)N2CCN(c3ccccc3)CC2)c2ccccc2n1 | · | · | · | 0.3 | · | 3.6 | · | · | ·
O=C(Cn1nnc2ccccc2c1=O)NCCc1ccc(Cl)cc1Cl | 0.6 | 105.7 | -0.1 | 6.5* | 15.1 | 5.9 | 34.4* | 4.1 | 9.9
COc1ccc(NC(=O)CC2C(=O)N(c3ccc(OC)cc3)C(=O)N2CCc2cccs2)cc1 (stereo unspecified) | 5.1 | 98.2 | 0.1 | 10.9* | 0.5 | 1.3 | 20.5* | 0.3 | 15.0
CN(C)/C=C(\C=N\OCc1ccc(Cl)cc1Cl)C(=O)Nc1ccc(Cl)c(Cl)c1 | 2.6 | 105.3 | 0.1 | 65.9* | 0.9 | 4.0 | 9.2* | -3.7 | 3.3
Nc1nc2cc3ccccc3cc2[nH]c1=O | 3.9 | 87.1 | -0.1 | 6.3* | -3.3 | 0.3 | 5.8* | 3.0 | -0.4
COc1ccc(CN(C(=O)c2ccc(-c3ccccc3)[nH]2)C(C(=O)NC(C)(C)C)c2ccncc2)cc1 (stereo unspecified) | 4.1 | 92.6 | 0.2 | 76.2* | -0.4 | -2.3 | 33.5* | 7.7 | 15.9
O=C(NCc1nc2ccccc2[nH]1)c1cccc(S(=O)(=O)N2CCOCC2)c1 | 0.7 | 85.6 | -0.2 | 64.6* | -3.6 | -4.8 | 94.1* | 6.5 | 57.5*
OC(COc1ccc2cc(Br)ccc2c1)Cn1ccnc1 (stereo unspecified) | 6.4 | 94.2 | -0.2 | 6.2* | -1.5 | -6.4 | 13.4* | 9.4 | 23.6*
COc1ccc(C2CC=C(C(C)=O)CN2S(=O)(=O)c2ccc(C)cc2)cc1 (stereo unspecified) | · | · | · | 0.1 | · | · | · | · | ·
O=C(CSc1nc2ccccc2[nH]1)NC1CCS(=O)(=O)C1 (stereo unspecified) | 8.9 | 95.8 | -0.1 | 9.3* | 3.9 | -2.6 | 17.6* | 5.6 | -2.6
Fc1ccc(F)c(CNc2ncnc3cc(Cl)ccc23)c1 | 11.3 | 103.4 | 0.0 | 7.3* | 6.8 | -7.9 | 21.3* | 13.8 | 9.9
COc1cccc(CNC(=O)c2nnn(CC(=O)Nc3ccc4c(c3)OCO4)c2N)c1 | 6.0 | 104.4 | 0.0 | -0.6 | · | -1.4 | · | · | ·
CC1(C(=O)NCc2ccc3c(c2)OCO3)CCN1C(=O)C1(c2ccc(Cl)cc2)CC1 (stereo unspecified) | · | · | · | -1.2 | · | · | · | · | ·
CCCCNC(=O)CSc1nc(CCC)nc2ccccc12 | -6.4 | 88.6 | 0.1 | -0.6 | 3.9 | -2.8 | · | · | ·
C[C@H](O)[C@@H]1CN2CCc3c([nH]c4ccccc34)[C@@H]2C[C@@H]1N(C)C(=O)Nc1cc(Cl)cc(Cl)c1 | · | · | · | 29.0* | · | · | 58.4* | 8.7 | 36.7*
Cc1ccc(-c2nc(N)c3c(-c4ccc(C)cc4)nn(C(C)(C)C)c3n2)cc1 | 0.8 | 109.8 | 0.3 | -0.7 | -5.7 | 6.3 | · | · | ·
SMILES | IDE cell inh | Yeast superoxide | Efflux pump mplx | TbMetRS inhib | HDAC3 inh | IDE cell activ | TbMetRS confirm | Jurkat cytotox | TbMetRS FP orth
O=C(O)c1ccccc1-c1ccc(/C=c2\sc3nc4cc(Br)cnc4n3c2=O)o1 | 5.5 | 107.4 | 0.0 | 0.1 | ? | -9.8 | · | · | ·
CC(C)(C)[C@H]1C=C(C(=O)NCc2nc3ccccc3[nH]2)O[C@@H](OCCCCO)C1 | -0.7 | · | · | 57.0* | 1.4 | -1.6 | 96.5* | -6.2 | 60.9*
COc1cc(C(=O)OCC(=O)Nc2cccc(S(=O)(=O)N3CCCC3)c2)ccc1OCC(C)C | 2.7 | 97.5 | 0.0 | -0.1 | 4.4 | -0.7 | · | · | ·
CCOc1ccccc1-c1cncc(NC)n1 | · | · | · | -0.3 | · | · | · | · | ·
COc1ccccc1NC(=O)CSCc1cc(=O)n2ccsc2n1 | 4.9 | 110.4 | 0.4 | -0.8 | -3.5 | -1.0 | · | · | ·
S=C(NCc1ccncc1)Nc1cc(Cl)cc(Cl)c1 | -2.2 | 102.3 | 0.3 | 10.1* | 20.5 | -0.9 | 23.2* | -0.1 | 13.3
O=C(C1=C[C@@H](c2ccc(Br)cc2)C[C@@H](OCCCCO)O1)N1CCN(Cc2ccc3c(c2)OCO3)CC1 | -2.4 | · | · | 9.0* | 5.1 | 5.9 | 30.6* | 5.0 | 8.7
CCN1C(=O)C(CC(=O)Nc2ccc(OC)cc2)N(CCc2ccc(OC)cc2)C1=S (stereo unspecified) | 3.2 | 105.2 | -0.1 | 36.4* | 13.9 | 2.4 | 50.6* | 3.3 | 33.6*
CCc1nnc(NS(=O)(=O)c2ccc(Nc3ccc([N+](=O)[O-])c4nonc34)cc2)s1 | 4.9 | 142.0 | 0.0 | 7.0* | 5.1 | -9.1 | 10.6* | -3.5 | -2.9
COc1ccc(N(CC(=O)Nc2cc(Cl)ccc2C)S(=O)(=O)c2c(C)n[nH]c2C)cc1 | -2.5 | 99.5 | -0.3 | 0.3 | -4.7 | -6.0 | · | · | ·
O=C1C2C3C=CC(CC3)C2C(=O)N1/N=C/c1ccc(O)cc1 (stereo unspecified) | 7.0 | 113.6 | 0.0 | 0.1 | 3.0 | -3.2 | · | · | ·
COc1ccccc1NC(=S)Nc1ccc2cn[nH]c2c1 | -5.1 | 97.7 | 0.1 | 7.8* | 6.9 | -0.2 | 1.9 | 1.9 | 1.4
CC(Sc1ccc(Cl)cc1)C(=O)NCc1ccc2c(c1)OCO2 (stereo unspecified) | -0.3 | 95.5 | 0.1 | 0.4 | 6.6 | -3.1 | · | · | ·
S=C(NCC1COc2ccccc2O1)Nc1ccccc1 (stereo unspecified) | -2.6 | 96.8 | -0.1 | 0.2 | -5.1 | -3.3 | · | · | ·
COc1cccc(C(c2c(C)[nH]n(-c3ccccc3)c2=O)c2c(C)[nH]n(-c3ccccc3)c2=O)c1OC | -0.4 | 95.7 | 0.1 | 7.7* | 11.0 | 8.0 | 1.8 | 19.4* | -0.2
